Experimental data published in PubChem BioAssay.
Results filed as inconclusive are left out. Calls of active or inactive are those of the source.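 Rule for the calls, unless noted: active = cell viability at or below a set limit in both duplicate runs, the limit being the all-compound median minus 4 SD (cut at about 23% in these data, passing the limit was not always enough); inconclusive = no clear call, values can overlap the other calls; inactive = the rest.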

What was measured:
[1] = S. cerevisiae growth inhibition in permissive medium (OD615), pilot counter-assay for S. cerevisiae lifespan shortening project, permissive growth control (AID 705;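 active = growth inhibition above 25% in both replicates, a cutoff set 3 SD above the mean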); conditions: OD615, 24 h, at 10 µM, hits give high values
Procedure, shortened: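 Timing: 24 h exposure, 30 °C / Material: Saccharomyces cerevisiae strain carrying genetically modified DeaD replicative-lifespan system / Signal: OD at 615 nm / Compound: 10 µM single dose, 0.25% DMSO / Medium: SC raffinose/galactose permissive medium / Evaluation: reduction in yeast growth (OD615)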

[2] = S. cerevisiae growth inhibition in restrictive medium, OD615, pilot screen, restrictive growth control, yeast lifespan reduction project (AID 706;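 active = growth inhibition above a set limit, 3 SD over mean compound inhibition, in both replicates, cut at about 43% in these data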;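 note: modified DeaD lifespan yeast strain shifted to restrictive glucose medium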); conditions: OD615, 48 h, at 10 µM, hits give high values
Procedure, shortened: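 System: Engineered S. cerevisiae DeaD strain | Detection: OD615 | Buffer or medium: CSMM-D glucose medium | Doses: 10 µM compound, 0.25% DMSO | Timing: 4 h pre-growth plus 48 h compound exposure, 30 °C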

[3] = doxorubicin toxicity protection in MRP-1 cells – H69AR cells, CellTiter-Glo, duplicate, MRP-1 activator project, pilot screen (AID 807;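 active = viability increase at or above a cutoff of the median across tested compounds plus 3 SD, cut at about 8.5% in these data, passing the limit was not always enough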;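 note: compound pretreatment 18-22 h then 72 h combined with doxorubicin; 0% = doxorubicin alone and 100% = vehicle without doxorubicin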); conditions: H69AR viability with doxorubicin, CellTiter-Glo luminescence; at 10 µM; hits give high values
[4] = viability of HCT116 without oncogenic beta-catenin – human colon tumor cells, pilot screen (AID 823); conditions: HCT116 beta-catenin knockout viability, CellTiter-Glo, 60 h; at 10 µM; hits give low values;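 note: 0% = wells killed by 20 µM Hyamine and 100% = untreated DMSO cell wells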
[5] = viability of PTEN-null HCT116 cells – cell-based, HCT116 clonal line, CellTiter-Glo, pilot screen (AID 824;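 active = viability at or below 27.92% in each of two runs, the all-compound median minus 4 SD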;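 note: 0% = 20 µM Hyamine control and 100% = vehicle cell control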); conditions: HCT116 PTEN-deleted viability, 60 h, at 10 µM, hits give low values
[6] = RAM pathway blockade in budding yeast – dse1pr::URA3 reporter, 5-FOA selection, pilot screen (AID 869;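 active = inhibition over a set limit, the all-compound mean plus 3 SD, in both replicate runs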;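 note: 0% = DMSO wells with no growth and 100% = 10 µM 1-NA-PP1 with full growth; RAM network block rescues cells from 5-FOA so hits raise OD615 growth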); conditions: S. cerevisiae dse1pr::URA3 5-FOA growth, OD615, 2 d; at 10 µM; hits give high values; strain carries analog-sensitive mutant Cbk1 kinase
[7] = RAM signaling pathway blockade in yeast – S. cerevisiae, Pdr1DBD-CYC8 efflux-inhibited sensitized strain, primary screen (AID 1298;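 active = RAM network inhibition above 8.4% in each of two replicates, 3 SD over the compound average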;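 note: 0% = DMSO untreated cells without growth and 100% = 10 µM 1-NA-PP1 full growth; higher means more yeast growth rescued from 5-FOA killing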); conditions: S. cerevisiae cbk1-as DSE1-URA3 strain, 5-FOA growth OD615, 2 d; at 50 µM; hits give high values

Cc1occc1-c1nnc2sc(-c3ccc(-c4ccc(Cl)cc4)o3)nn12
inactive: growth inhibition [1] 7.94% | growth inhibition [2] 21.2% | viability increase [3] 2.86% | viability [4] 106% | viability [5] 95.8% | inhibition [6] 3.19% | RAM network inhibition [7] 5.57%

COC(=O)CSC1=C(C#N)C(c2ccccc2F)CC(=O)N1 (stereo not given)
inactive: growth inhibition [1] -9.32% | growth inhibition [2] -6.92% | viability increase [3] -2.29% | viability [4] 92.6% | viability [5] 94.1% | inhibition [6] 1.32% | RAM network inhibition [7] 0.84%

Brc1ccc(-c2nnc3sc(CNCc4ccc5c(c4)OCO5)cn23)cc1
inactive: growth inhibition [1] 5.46% | growth inhibition [2] 20.8% | viability increase [3] -0.67% | viability [4] 99.6% | viability [5] 99.8% | inhibition [6] 1.17% | RAM network inhibition [7] 1.64%

CCCC(=O)Nc1nc2ccc(OCC)cc2s1
inactive: growth inhibition [1] -2.23% | growth inhibition [2] -0.195% | viability increase [3] 0.26% | viability [4] 86.8% | viability [5] 85.7% | inhibition [6] 0.615% | RAM network inhibition [7] 2.15%

O=C(Cn1cc2c(n1)CCCC2)N1CCc2ccccc21
inactive: growth inhibition [1] -7.55% | growth inhibition [2] 9.02% | viability increase [3] -2.04% | viability [4] 66% | viability [5] 77.4% | inhibition [6] 2.28% | RAM network inhibition [7] -1.03%

COc1ccccc1NC(=O)C1=C(C)NC(=O)NC1c1ccccc1F (stereo not given)
inactive: growth inhibition [1] -7.88% | growth inhibition [2] -13.5% | viability increase [3] -0.75% | viability [4] 99.2% | viability [5] 107% | inhibition [6] 1.82% | RAM network inhibition [7] 2.41%

O=S(=O)(c1ccc(Oc2ccc(S(=O)(=O)N3CCOCC3)cc2)cc1)N1CCOCC1
inactive: growth inhibition [1] -21.5% | growth inhibition [2] -21.2% | viability increase [3] -1.32% | viability [4] 82.7% | viability [5] 87.6% | inhibition [6] 4.01% | RAM network inhibition [7] 4.04%

CSc1ccc(C2C(C#N)=C(N)N(c3ccccc3)C3=C2C(=O)CCC3)cc1 (stereo not given)
inactive: growth inhibition [1] -11.5% | growth inhibition [2] -19.7% | viability increase [3] -7.43% | viability [4] 69.5% | viability [5] 74.6% | inhibition [6] 1.18% | RAM network inhibition [7] 2.23%

O=C(NCc1ccco1)c1ccc2c(c1)N(Cc1ccccc1)C(=O)CS2=O (stereo not given)
inactive: growth inhibition [1] -4.13% | growth inhibition [2] 3.41% | viability increase [3] 3.66% | viability [4] 97.8% | viability [5] 82.6% | inhibition [6] 0.885% | RAM network inhibition [7] 1.29%

O=C1CN(C(=O)c2ccc(Br)o2)C(c2ccccc2)c2cc(F)ccc2N1 (stereo not given)
inactive: growth inhibition [1] -12.5% | growth inhibition [2] -28% | viability increase [3] -5.91% | viability [4] 84.9% | viability [5] 78.7% | inhibition [6] 1.08% | RAM network inhibition [7] 2.36%

O=C(Cn1cnc2c(nnn2-c2ccccc2)c1=O)N1CCOCC1
inactive: growth inhibition [1] -5.42% | growth inhibition [2] -7.92% | viability increase [3] 0.78% | viability [4] 104% | viability [5] 104% | inhibition [6] -0.26% | RAM network inhibition [7] 0.26%

O=C(C1CC1)N1CCc2cc(Br)cc(S(=O)(=O)NC3CCCCC3)c21
inactive: growth inhibition [1] -3.11% | growth inhibition [2] -25.8% | viability increase [3] 1.71% | viability [4] 88.5% | viability [5] 89.4% | inhibition [6] 0.275% | RAM network inhibition [7] 5.54%

CS(=O)(=O)Nc1cccc2cccnc12
inactive: growth inhibition [1] 5.63% | growth inhibition [2] -1.19% | viability increase [3] -4.19% | viability [4] 50.4% | viability [5] 56.7% | inhibition [6] 2.3% | RAM network inhibition [7] 0.27%

Cn1c(Cn2c(=O)sc3ccccc32)nnc1SCC(N)=O
inactive: growth inhibition [1] -17.4% | growth inhibition [2] -3.94% | viability increase [3] 0.08% | viability [4] 110% | viability [5] 88% | inhibition [6] 1.82% | RAM network inhibition [7] 3.26%

Cc1oc(-c2ccc(Cl)cc2)nc1CN1CCC(C(=O)NCCCN2CCCC2=O)CC1
inactive: growth inhibition [1] -13.4% | growth inhibition [2] -11.7% | viability increase [3] -2.67% | viability [4] 93.1% | viability [5] 89% | inhibition [6] 1.76% | RAM network inhibition [7] 4.34%
